IC50, Activity and ED50 data for 25 molecules are collected here from ChEMBL document CHEMBL1127667, “Synthesis of benzo-fused benzodiazepines employed as probes of the agonist pharmacophore of benzodiazepine receptors” (J Med Chem, 1994).

The structures appear in SMILES notation.

Experiment [1] has as its target GABA-A receptor; anion channel. The experiment in a line: In vitro inhibitory concentration of compound against benzodiazepine receptor from rat cerebral cortex using [3H]- flunitrazepam was evaluated. Type of experiment: tissue-based. Put shortly: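 Rat cerebral cortex membranes prepared in 50 mM Tris-citrate, pH 7.4, washed three times. About 0.1 mg protein incubated with [3H]flunitrazepam (~1 nM final) and NaCl at 0-4 °C for 60 min. Bound ligand collected by GF/B filtration. IC50 taken from at least six inhibitor concentrations. Mean ± SEM of at least three determinations.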

In experiment [2] the target is T1, GABA-A receptor; anion channel (Mus musculus) (UniProt Q8BHJ7+P26048+Q8QZW7+P50571+Q9R0Y8+P22723+A2AMW3+P62812+Q9JLF1+P26049+P22933+Q9D6F4+P63080+P27681+P16305). The experiment in a line: In vivo activity of compound was evaluated against benzodiazepine receptor in mice. Type of experiment: functional, organism-based. Put shortly:
(§1)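 Adult male NIH/Swiss mice, groups of three to eight, given graded ip doses in diluted Emulphor/saline (1:9). Muscle relaxation tested on a wire at 12 min. PTZ given at 15 min: 80 mg/kg to test anticonvulsant action, 40 mg/kg to test proconvulsant action.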

Experiment [3] is filed under the species Mus musculus. The experiment in a line: Compound was tested for myorelaxant effect in mice. It is filed as functional. Put shortly:
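Male NIH/Swiss mice, 25-30 g, groups of three to eight, dosed ip with graded amounts in diluted Emulphor/saline (1:9) or vehicle. At 12 min, mice were hung by the forepaws on a 1.5-mm wire 60 cm above the bench. Three falls within 1 min counted as muscle relaxation. ED50 derived from the dose-response.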

The species entered for experiment [4] is Mus musculus. The experiment in a line: Compound was tested for anticonvulsant effect in mice. It is filed as functional. An outline of the steps:
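Male NIH/Swiss mice, 25-30 g, groups of three to eight, given graded ip doses in diluted Emulphor/saline (1:9) or vehicle. PTZ 80 mg/kg injected 15 min after dosing. Protection from PTZ-induced convulsions scored. ED50 derived from the dose-response.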

Experiment [5] deals with T1, GABA-A receptor; anion channel (Mus musculus). The experiment in a line: In vivo activity against GABA-A benzodiazepine receptor in mice. It is filed as functional, organism-based. Also on record: unit not given here. Put shortly:
as §1

One may read the IC50 as the concentration needed to halve the response being measured. `C=Cc1ccc2c(c1)C(c1ccccc1)=NCC(=O)N2`: in experiment [1], the IC50 turned out to be 24 nM. For the same molecule, the Activity result in experiment [2] was “Weak activity”.

In experiment [1], `CN1C(=O)CN=C(c2ccccc2)c2ccc3ccccc3c21` came in with an IC50 of over 1000 nM.

A word on the ED50: it is the dose that gives a 50% effect, or the effect in half of the subjects. Molecule `CN1C(=O)CN=C(c2ccccc2F)c2cc3ccccc3cc21` had an IC50 in experiment [1] of 55 nM. For the same molecule, the ED50 in the experiment filed under Mus musculus [3] and in the experiment listed under Mus musculus [4] was 15 mg/kg throughout.

In the case of `CN1C(=O)CN=C(c2ccccc2)c2cc(Cl)c(Cl)cc21`, the IC50 in experiment [1] is 40 nM. In addition, the Activity result in experiment [2] was “Weak activity”.

In turn, `O=C1CN=C(c2ccccc2F)c2cc3ccccc3cc2N1` displayed an IC50 in experiment [1] of over 1000 nM.

`CN1C(=O)CN=C(c2ccccc2F)c2c(Cl)cccc21` showed an IC50 in experiment [1] of 150 nM. This molecule had an Activity in experiment [2] of 0.

In experiment [5], `Cc1cc(C)c2c(c1)C(c1ccccc1)=NCC(=O)N2` yielded an Activity of 792.

In experiment [1], `O=C1CN=C(c2ccccc2)c2cc3ccccc3cc2N1` gave an IC50 of 400 nM.

`CN1C(=O)CN=C(c2ccccc2F)c2ccc3ccccc3c21` showed an IC50 in experiment [1] of 260 nM.

`Cc1cc([N+](=O)[O-])cc2c1NC(=O)CN=C2c1ccccc1` displayed an Activity in experiment [5] of 8.12.

For `O=C1CN=C(c2ccccc2)c2c(ccc3ccccc23)N1`, the IC50 in experiment [1] was over 1000 nM.

Take `CN1C(=O)CN=C(c2ccccc2)c2c1ccc1ccccc21`: the IC50 in experiment [1] is over 1000 nM.

Turning to `Cc1cc2c(cc1C)C(c1ccccc1)=NCC(=O)N2`, the Activity in experiment [5] was found to be 132.

As for `CN1C(=O)CN=C(c2ccccc2)c2cc3ccccc3cc21`, in experiment [1], the IC50 is over 1000 nM.

In experiment [2], `CN1C(=O)CN=C(c2ccccc2)c2cc(Cl)ccc21` had an Activity of 1.39.

`CCOC(=O)c1ncc2[nH]c3ccc(OCc4ccccc4)cc3c2c1COC` gave an IC50 in experiment [1] of 5 nM.

In the case of `O=C1CN=C(c2ccccc2)c2c(Cl)cccc2N1`, in experiment [1], half-maximal inhibition (IC50) was put at 320 nM. In experiment [2], this molecule registered an Activity of 0.

In the case of `CN1C(=O)CN=C(c2ccccc2F)c2c1ccc1ccccc21`, the IC50 in experiment [1] was over 1000 nM.

For the molecule `O=C1CN=C(c2ccccc2F)c2cc(Cl)c(Cl)cc2N1`, in experiment [1], half-maximal inhibition (IC50) required 3.6 nM.

Take `O=C1CN=C(c2ccccc2)c2cc(Cl)cc(Cl)c2N1`: the Activity in experiment [5] is 8.

In turn, `O=C1CN=C(c2ccccc2F)c2c(ccc3ccccc23)N1` returned an IC50 in experiment [1] of over 1000 nM.

With `O=C1CN=C(c2ccccc2)c2cc(-c3ccccc3)ccc2N1`, in experiment [5], the Activity stood at 781.

On to `O=C1CN=C(c2ccccc2)c2ccc3ccccc3c2N1`, for which, in experiment [1], the IC50 is over 1000 nM.

As to `Cc1cc2c(cc1Cl)NC(=O)CN=C2c1ccccc1F`, half-maximal inhibition in experiment [1] (IC50) required 14 nM. The same molecule returned an Activity in experiment [2] of 0.

Consider `O=C1CN=C(c2ccccc2F)c2ccc3ccccc3c2N1`, for which the IC50 in experiment [1] was determined as 120 nM.
